From PubChem BioAssay
The list is not random: actives were taken first. Their share in the collection is about 1.3%.
PME-1 primary: PME-1 inhibitors via competitive probe labeling, primary screen, biochemical, fluorescence polarization, FP-Rh probe, HTS | recombinant PME-1 | inhibition, % at 5.9 µM | 320,000 compounds, 0.53% hits | AID 2130, 2009;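 active = inhibition above the campaign mean of all compounds plus 3 SD, cut at about 26% in these data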;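 also: competitive labeling of PME-1 active site by serine hydrolase directed probe; inhibitors block probe labeling so polarization falls and inhibition rises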
LYPLA1 inh: LYPLA1 inhibitors, primary screen, counter-screen for PME1 inhibitor project, biochemical, fluorescence polarization, FP-Rh probe ABPP | 320,000 compounds, 0.16% hits | Acyl-protein thioesterase 1 (Homo sapiens), O75608 | recombinant LYPLA1 | inhibition, % at 5.9 µM;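 active = inhibition above the mean of all tested compounds plus 3 SD, set per campaign, cut at about 14% in these data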;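 also: inhibitors block serine hydrolase probe labeling of LYPLA1 so polarization falls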
Target sequence (O75608 whole entry, looked up): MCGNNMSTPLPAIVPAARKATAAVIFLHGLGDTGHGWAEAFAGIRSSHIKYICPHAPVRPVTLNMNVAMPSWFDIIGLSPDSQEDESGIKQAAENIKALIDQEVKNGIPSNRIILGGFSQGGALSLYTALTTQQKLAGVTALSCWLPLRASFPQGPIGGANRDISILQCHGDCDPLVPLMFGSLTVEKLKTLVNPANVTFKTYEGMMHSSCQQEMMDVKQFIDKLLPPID
LYPLA2 inh: LYPLA2 inhibitors, primary screen, counter-screen for PME1 inhibitor project, biochemical, fluorescence polarization, FP-Rh probe ABPP. Acyl-protein thioesterase 2 (Homo sapiens), O95372. recombinant LYPLA2. inhibition, % at 5.9 µM. 320,000 compounds, 0.38% hits;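 active = inhibition above the screen-wide mean plus 3 SD, limit set per campaign, cut at about 26% in these data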
Target sequence (O95372 whole entry, looked up): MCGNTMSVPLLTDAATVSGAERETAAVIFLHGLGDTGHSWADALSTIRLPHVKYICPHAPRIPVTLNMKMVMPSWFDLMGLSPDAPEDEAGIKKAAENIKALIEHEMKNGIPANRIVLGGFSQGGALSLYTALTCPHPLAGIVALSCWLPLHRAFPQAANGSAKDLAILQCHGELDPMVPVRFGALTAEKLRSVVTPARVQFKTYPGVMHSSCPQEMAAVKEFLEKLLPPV
RBBP9 inhibitor: human RBBP9 inhibitors, primary screen, biochemical, fluorescence polarization, FP-Rh probe, HTS; Serine hydrolase RBBP9 (Homo sapiens), O75884; recombinant RBBP9; inhibition, % at 7.94 µM; 220,000 compounds, 0.2% hits;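 active = inhibition above the campaign mean of all tested compounds plus 3 SD, cut at about 14% in these data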
Target sequence (O75884 whole entry, looked up): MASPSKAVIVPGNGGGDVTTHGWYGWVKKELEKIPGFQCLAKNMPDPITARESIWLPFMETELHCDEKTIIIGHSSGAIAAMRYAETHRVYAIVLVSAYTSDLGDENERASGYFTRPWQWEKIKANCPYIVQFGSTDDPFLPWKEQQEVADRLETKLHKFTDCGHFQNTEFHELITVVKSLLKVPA
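System: RBBP9 protein / Quantity: 2.5 µM RBBP9 dispensing solution, before mixing / Also added: Serine-hydrolase probe FP-Rh, 375 nM pre-mixing / Dosing: 7.94 µM single dose, 0.794% DMSO / Timing: enzyme-compound preincubation 30 min, then probe labeling 45 min, 25 °C / Signal: FP readout at 525/598 nm / Controls: DMSO-treated enzyme wells and wells lacking RBBP9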
Fam108B inh: mouse Fam108B serine hydrolase inhibitors, primary screen, counter-screen for RBBP9 inhibitor project, biochemical, fluorescence polarization | recombinant Fam108B, FP-Rh probe fluorescence polarization | inhibition, % at 9.51 µM | 300,000 compounds, 0.33% hits | AID 1947, 2009;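 active = inhibition above the screen mean inhibition plus 3 SD, computed separately per campaign, cut at about 18% in these data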;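 also: inhibitors lower polarization as less probe binds the enzyme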
PAD4 inh: human PAD4 inhibitors, primary screen, biochemical, fluorescence polarization, 1536-well format. recombinant PAD4, RCA probe fluorescence polarization. 330,000 compounds, 0.41% hits. inhibition, % at 6.36 µM. Protein-arginine deiminase type-4 (Homo sapiens), Q9UM07. AID 485272, 2010;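 active = percent inhibition above a cutoff equal to the mean of all tested compounds plus 3 SD, cut at about 15% in these data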
LYPLA2 conf: LYPLA2 inhibitors, retest, confirmation, counter-screen for PME1 inhibitor project, biochemical, fluorescence polarization, FP-Rh probe ABPP; inhibition, % at 5.9 µM; 1,100 compounds, 72% hits; recombinant LYPLA2; shares compounds with LYPLA2 inh;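 active = mean inhibition across replicates above the hit cutoff set in the primary screen, cut at about 26% in these data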;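 also: blocked labeling of the enzyme by serine hydrolase FP-Rh probe lowers polarization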
LYPLA2 gel ABPP: LYPLA2 inhibitors in proteome, late-stage follow-up, gel-based competitive ABPP, fluorescence, assay provider | inhibition, % at 20 µM | 150 compounds, 30% hits | shares compounds with LYPLA2 inh | rhLYPLA2 in mouse brain proteome, gel ABPP FP-Rh;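 active = inhibition of LYPLA2 enzyme probe labeling above about 50%, limit read from the data; inactive = inhibition below that limit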;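 also: loss of FP-Rh probe labeling of the LYPLA2 gel band measured as band density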
Hits are given with their value; – = inactive; · = no result given.

SMILES | PME-1 primary | LYPLA1 inh | LYPLA2 inh | RBBP9 inhibitor | Fam108B inh | PAD4 inh | LYPLA2 conf | others
CON=Cc1ccc(N2CCN(C(=O)c3cccc(C(F)(F)F)c3)CC2)c([N+](=O)[O-])c1 | · | · | · | · | · | · | · | LYPLA2 gel ABPP=88
Cc1ccc([N+](=O)[O-])c(OCCN2CCC(Cc3ccccc3)CC2)c1 | – | – | – | – | – | – | ·
CCC(Sc1nc(C)cc(C)n1)C(=O)Nc1cc(C)on1 (stereo not drawn) | – | – | – | – | – | – | ·
CC1CCN(C(=O)CNC(=O)CNS(=O)(=O)c2ccccc2)CC1 | – | – | – | · | – | – | ·
C=C(C)c1sc(-c2ccc(Cl)cc2)nc1C | – | – | – | · | – | – | ·
Cc1ccc(-n2nnnc2CN2CCCCC2)cc1 | – | – | 33 | – | – | – | –
O=C(Nc1ccc([N+](=O)[O-])cc1)c1ccc(Cn2cc([N+](=O)[O-])cn2)cc1 | – | – | 46 | – | – | – | 49
O=[N+]([O-])c1cc(S(=O)(=O)Nc2ccccc2)ccc1N1CCN(c2ccc(O)cc2)CC1 | – | – | – | – | – | – | ·
O=C(Nc1ccc(N2CCN(C(=O)c3ccco3)CC2)cc1)c1cc(Br)ccc1Cl | – | – | 44 | · | · | – | 49
O=C(NC1CCc2ccccc21)c1cc(COc2cncc(Cl)c2)on1 (stereo not drawn) | – | – | 43 | · | – | – | 33
O=C(O)c1ccccc1SCc1cn2cc(Cl)ccc2n1 | – | – | 32 | – | – | – | –
N#CCC(=O)Nc1ccc(C(=O)OCc2ccccc2Oc2ccccc2)cc1 | 38 | – | 26 | · | – | – | –
CC(=O)c1ccc(N2CCN(C(=O)C3CCN(S(=O)(=O)Cc4ccccc4)CC3)CC2)cc1 | – | – | 36 | – | – | – | 33
CN(Cc1nc(-c2ccccn2)no1)S(=O)(=O)c1ccc(Cl)cc1 | – | – | 28 | – | – | – | 26
C[C@H](NC(=O)c1ccccc1Cl)C(=O)OCc1cn2cc(Cl)ccc2n1 | – | – | – | · | – | – | ·
CCOC(=O)N1CCN(C(=O)c2ccc(Cn3c(=S)[nH]c4cc(C(=O)OC)ccc4c3=O)cc2)CC1 | – | – | 29 | · | – | – | –
Cn1cc(C(=O)NCCN2CCN(c3cccc(Cl)c3)CC2)c2c3ccccc3n(C)c2c1=O | – | – | 26 | – | – | – | 35
COc1ccccc1OCCC(=O)OCC(=O)Nc1ccc(Br)cc1F | – | – | – | – | – | – | ·
Cc1cc(CCCCCCCCc2cc(C)cc(=O)o2)oc(=O)c1 | – | – | 37 | – | – | – | 45
COC(=O)c1c(C)oc(C)c1S(=O)(=O)NCc1ccco1 | – | – | – | – | – | – | ·
CCCOc1ccc(-c2c(=O)n(O)c3ccccc3[n+]2[O-])cc1 | – | – | 50 | · | – | – | –
CCc1ccccc1N(CC(=O)NC1CCCCC1)C(=O)CCCC(=O)Nc1ccccn1 | – | – | – | · | – | – | ·
COc1cc(/C=C2\CCc3ccccc3C2=O)cc(OC)c1OC | – | – | 27 | – | – | – | –
Cc1ccc(-c2cc3c(nn2)-c2ccccc2C3=O)cc1 | – | – | – | – | – | – | ·
O=C(NCCCN1CCCCC1)C1CCN(S(=O)(=O)N2CCC3(CC2)OCCO3)CC1 | – | – | – | · | – | – | ·
SMILES | PME-1 primary | LYPLA1 inh | LYPLA2 inh | RBBP9 inhibitor | Fam108B inh | PAD4 inh | LYPLA2 conf | others
O=C1c2ccc(Oc3ccc([N+](=O)[O-])cc3)cc2C(=O)N1CCCO | – | – | 46 | · | – | – | 50
O=C(NCCC1=CCCCC1)C1CCN(S(=O)(=O)c2ccccc2)CC1 | – | – | 28 | – | – | – | –
COCc1nnc(NC(=O)c2ccc(OC)cc2OC)s1 | – | – | – | – | – | – | ·
O=c1oc(-c2ccc(O)c(O)c2)cc2cccc(O)c12 | · | · | · | · | · | – | ·
COc1ccc(N2CCN(C(=O)c3ccc(Br)cc3)CC2)c([N+](=O)[O-])c1 | – | – | 48 | – | – | – | 56 | LYPLA2 gel ABPP=–
COc1ccc(N2CCN(C(=O)c3ccc(C)cc3)CC2)c([N+](=O)[O-])c1 | – | – | – | – | – | – | ·
COCC(=O)N/N=C\c1ccccc1OC/C=C/c1ccccc1 | – | – | 50 | · | – | – | 42
Cc1ccc(S(=O)(=O)NCCc2nnc3ccc(SCC(=O)Nc4nc(C)cs4)nn23)cc1 | – | – | – | – | – | – | ·
CCOc1ccccc1Oc1c(C)oc2c(CN3CCN(CCO)CC3)c(O)ccc2c1=O | – | – | – | – | – | – | ·
COc1ccccc1NC(=O)c1c(NC(=O)CCC(=O)O)sc2c1CCCCC2 | – | – | – | – | – | – | ·
CC(C)NC(=O)c1onc(CSc2nc3ccccc3[nH]2)c1C(=O)NC(C)C | – | – | – | · | – | – | ·
COc1ccc(NC(=O)CN2CCN(c3nc(-c4cccc(OC)c4)cs3)CC2)cc1 | – | – | 33 | – | – | – | –
CC(C)(C)OC(=O)N1CCC(Cc2cc(-c3ccc(Cl)cc3)no2)(C(=O)O)CC1 | – | – | – | · | – | – | ·
COc1ccc(-n2c(/C=C(\C)O)nc(=O)c3c(C)cc(C)nc32)cc1 | – | – | – | – | – | – | ·
CC1=NN(c2ccccc2)C(=O)C1N=Nc1ccc(C)cc1 (stereo not drawn) | – | – | – | – | – | – | ·
CCOc1ccc(-c2c(C(=O)N/N=C(\C)c3cccnc3)nnn2-c2nonc2N)cc1 | – | – | – | · | – | – | ·
CN(c1ccccc1)S(=O)(=O)c1ccc(NC(=O)c2ccccc2)cc1 | – | – | – | – | – | – | ·
